From ChEMBL document CHEMBL4513216, “Probing the Open Global Health Chemical Diversity Library for Multistage-Active Starting Points for Next-Generation Antimalarials” (ACS Infect Dis, 2020)

assay: Toxicity liver stage against HepG2, at 10uM; format: cell-based; parameters: test concentration 10 uM, cell line HepG2-A16-CD81EGFP; conditions: human, HepG2-A16-CD81EGFP cells; read-out: INHIBITION
Summary of the method: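 Uninfected HepG2-A16-CD81EGFP cells, 3 × 10^3 per well, 1536-well, plated on prespotted compound at 10 μM final, parasite-free screening media added to match infected plates; puromycin 10 μM positive, DMSO 0.5% negative; run in parallel with 48 h PbLuc assay at 37 °C, 5% CO2; viability by CellTiter-Glo luminescence, normalized to controls.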

SMILES | cytotoxicity at 10 µM [%]
Cc1cccnc1NC(=O)CSc1ccc2c(c1)OCCO2 | -1.66
O=C(COc1ccc(-n2cccn2)nn1)N1CCCC1 | 1.43
CCc1cnc(N2C[C@@H]3[C@@H](C(=O)NC(C)C)CCS(=O)(=O)[C@@H]3C2)nc1 | -146
O=C(c1cccnc1)N1CCOCC2(CCN(c3ncccn3)C2)C1 (configuration not stated) | 8.88
Cn1cc(C2CC(=O)NC23CCN(C(=O)C2CC=CC2)CC3)cn1 (configuration not stated) | 8.13
O=C(c1ccccn1)N1CCc2ncnc(N3CCOCC3)c2CC1 | 0.661
CCCS(=O)(=O)N1CCc2onc(CNc3ncccn3)c2C1 | -2.25
Cc1ccc(-n2ccc3nc(N4CCCC4)ncc3c2=O)cc1C | 7.51
O=C1CCCN1Cc1noc(-c2ccc(Cl)cc2)n1 | 5.56
CC(C)c1nn(CC(=O)N2CCCCC2)c(=O)c2c1cnn2C(C)(C)C | -13.2
O=C(c1cn(-c2cc(N3CCSCC3)ncn2)cn1)N1CCSCC1 | -17.3
CNc1ncccc1CN1CCN(C(C)=O)CC(C(N)=O)C1 (configuration not stated) | 2.31
Cc1cccnc1C(=O)N1CCCC(Cc2cncc3ccccc23)C1 (configuration not stated) | -18
Cc1cc(CCC2CN(Cc3ccccc3C(=O)O)CCO2)ncn1 (configuration not stated) | -19.9
NC(=O)c1ccc(=O)n(Cc2cc(Br)ccc2Cl)n1 | 4.71
CC(c1nc(-c2ccccc2)no1)N1CC(n2cccn2)C1 (configuration not stated) | 1.62
N#Cc1cccc(OC2CCN(C(=O)c3cncc(O)c3)CC2)c1 | 7.28
c1nc2onc(C3CC3)c2cc1-c1nnc(C2CC2)o1 | 8.03
CC(C)(CNC(=O)c1ccco1)NC(=O)OC(C)(C)C | -2.43
CC(C)(CNC(=O)c1ccc(Cl)o1)NC(=O)OC(C)(C)C | -2.25
Cn1cc(N2CCN(c3ccc(C#N)cc3Br)CC2=O)cn1 | -5.48
O=C(NCC1(O)CCSCC1)c1nccc2ccccc12 | 4.59
CCCN(Cc1ccccc1O)S(=O)(=O)C(C)CC (configuration not stated) | 9.02

SMILES | cytotoxicity at 10 µM [%]
Cc1ccc(C(=O)NC2CCCN(c3ncccn3)C2)cn1 (configuration not stated) | -7.08
CCc1nnsc1C(=O)NCc1c(C)nn(CCOC)c1C | -8.8
CCc1nc(CN2CCCC(NCCn3cncn3)C2)no1 (configuration not stated) | -7.24
OC(CN1CCN(CC2CC2)CC1)c1ccc(Br)cc1 (configuration not stated) | -8.69
CS(=O)(=O)NC1CCN(C(=O)c2ccc(Br)cc2)C1 (configuration not stated) | 4.94
COCCn1ccc(NCc2sccc2C)n1 | 5.6
O=C(c1cccnc1-n1cncn1)N1CCN(c2ccccc2)CC1 | 4.06
CCN(CC)c1ccc(NC(=O)NC(C)Cn2cccn2)cn1 (configuration not stated) | 1.35
Cc1cc(NC(=O)NCC(c2ccsc2)N(C)C)n(C)n1 (configuration not stated) | -5.33
Cc1nnc2n1CCN(Cc1csc(-c3cnn(C)c3)n1)C2 | -3.5
Cc1c(C(=O)NCCN2C(=O)CCC2=O)sc2ccc(F)cc12 | 2.11
CN(C)c1ccc(NC(=O)c2ccnn2C)nc1 | 15.1
CC(=O)N1CCCN(CCn2nc3ccccn3c2=O)CC1 | -137
CC(C)NC(=O)c1nnn(-c2ccccc2)c1C1CC1 | 2.2
Cc1cc(CNc2ccc3nc(C4CC4)sc3c2)no1 | 0.981
O=c1[nH]nc(CNc2cncc(Br)c2)[nH]1 | -1.23
CCC(NCc1ccccc1Cl)c1ccccc1OCC(=O)NC (configuration not stated) | 13.3
Cc1ccc(CN(C)C)cc1NC(=O)C1CC=CC1 | -8
N#Cc1cnc(NCCCN2C(=O)COc3ccccc32)c(Cl)c1 | -3.64
CC1CCC(NS(=O)(=O)CC(=O)Nc2ccc(N3CCCC3)cn2)CC1 (configuration not stated) | 1.54
CS(=O)(=O)NCCNC(=O)Cc1ccc(Br)s1 | -7.21
CN(CCCc1cc(-c2ccc(F)cc2)n(C)n1)CC(N)=O | -8.71
CS(=O)(=O)CCOCCNc1ccc2ccc(F)cc2n1 | 3.55

SMILES | cytotoxicity at 10 µM [%]
O=C(COc1cccc2c1CCC2=O)NCCSc1ccccc1 | -1.22
CC(C)c1noc(-c2ccc(N(C)C3CCOCC3)nc2)n1 | -17.6
O=C(N[C@H]1CN2CCC1CC2)c1cc(Cn2cnc3ccccc32)[nH]n1 | -4.26
CN(Cc1cc[nH]n1)C(=O)C1CC(=O)N(Cc2ccncc2)C1 (configuration not stated) | 1.59
COc1ccccc1Oc1ncccc1CNC(=O)[C@H](C)O | -2.64
Cc1occc1C(=O)N1CCCC1c1ccc(C(=O)N2CCOCC2)s1 (configuration not stated) | -143
CCC(NC(=O)c1cnc(N(C)C)nc1C)c1ccncc1 (configuration not stated) | -2.9
O=C(CCC1CCN(C(=O)c2cnco2)CC1)NCc1cccc(Cl)c1 | -8.48
Nc1nc(CCNc2ncnc3c2CCN(C(=O)C2CC2)C3)cs1 | -6.68
Cn1ncc2c(N3CC(N4CCCCC4)C3)nc(C3CCCC3)nc21 | -5.07
Cn1cc(CN(C(=O)c2ccc3ncsc3c2)C2CC2)cn1 | 3.11
CC(C)(O)C1CCCN(C(=O)Nc2nc(-c3ccccc3)ns2)C1 (configuration not stated) | -137
CC(C)C1CN(Cc2c[nH]cn2)CCCN1CC1CC1 (configuration not stated) | 0.127
Cc1nc(C(C)C)sc1C(=O)NCCSc1nccn1C | -1.7
COc1cccnc1-c1ccc(F)c2c1OC(CN)C2 (configuration not stated) | 1.74
CCCc1nnc(N(C)CC2CCN(CC(C)C)C2)o1 (configuration not stated) | -1.41
CCc1ncc(C(=O)N(C)CC2Cc3ccccc3O2)cn1 (configuration not stated) | -0.734
CCN1CCc2[nH]cnc2C12CCN(c1ccc(Cl)cn1)CC2 | 6
CCSCCC(=O)NCc1cc2n(n1)CCN(C(=O)N(C)C)C2 | -5.38
Cc1cc(C)cc(S(=O)(=O)NCC2CNCCOC2)c1 (configuration not stated) | -1.86
CN(CC1(CO)CCCC1)C(=O)c1cc(COc2ccccc2F)[nH]n1 | 6.2
O=C(NCc1nc[nH]n1)c1cc(COc2ccccc2F)[nH]n1 | -3.58
COc1ccc(C(=O)N2CCN(CCO)CC2)c(F)c1 | -3.79

SMILES | cytotoxicity at 10 µM [%]
CCN(CC)S(=O)(=O)c1cccc(C(=O)N(C)Cc2ccsc2)c1 | -6.8
CN(Cc1ccsc1)C(=O)c1ccc(S(=O)(=O)NC(C)(C)C)cc1 | -8.01
NC(=O)Cn1cc(NC(=O)N2CCN(c3ccccc3)CC2)cn1 | -8.45
CN1CCCC1CNC(=O)CCCOc1ccc(Br)cc1 (configuration not stated) | -7.69
Cc1nc(C2CCCN2Cc2ccon2)no1 (configuration not stated) | -18
COc1ccccc1OCCC(=O)N1CCCCC1c1nccs1 (configuration not stated) | -15.7
CN(C)c1cc(CNC(=O)Nc2cccnc2N2CCCC2)ccn1 | -20.5
CCN1CCOC(CNCc2csc(C)n2)C1 (configuration not stated) | -5.13
CCn1cc(NC(=O)NCc2ccc(CO)c(F)c2)cn1 | 8.69
COc1c(CNC2CCc3ccccc32)c(C)nn1C (configuration not stated) | 7.08
COc1cccc(CN2CCCCC2Cn2nc(C)nc2C)c1 (configuration not stated) | -11.5
Cc1cnn(CC2CN(Cc3nc4ccccc4o3)CCO2)c1 (configuration not stated) | -3.49
Cc1ccc(C(O)CN2CCN(Cc3nccn3C)CC2)cc1C (configuration not stated) | -37
NC(=O)Cn1cc(NC(=O)NCCN2CCc3ccccc3C2)cn1 | -9.52
CCc1nc(C2CCCN(C(=O)c3ccncc3)C2)no1 (configuration not stated) | -13
CCn1cnnc1CNC(=O)N1CCN(Cc2ccsc2)CC1 | -15.4
CCn1cc(CN2CCCN(C(=O)c3ccco3)CC2)cn1 | -11.3
CNc1cc2c(nn1)CCN(C(=O)c1cc(C)no1)C2 | -15.8
COc1ccc2c(c1)CN(c1cc(N3CCCC3CO)ncn1)CC2 (configuration not stated) | -4.16
CCOc1ccc(CC(CNC(=O)c2ccc(C)o2)C(N)=O)cc1 (configuration not stated) | 3.58
O=C(Cc1ccc2c(c1)CCC2)N1CCCC(n2cccn2)C1 (configuration not stated) | -7.81
Cc1nc(CN2CCN(C(=O)c3c(C)noc3C)CC2)cs1 | -23.2
Cc1ccc(C(=O)N2CCc3c(CNc4ncccn4)cncc3C2)o1 | 9.21

SMILES | cytotoxicity at 10 µM [%]
Cc1ccc(CN2C[C@H](OCC3CCOCC3)[C@H]3COC[C@H]32)o1 | -4.58
Cc1ncnc2c1CCN(Cc1ccccn1)CC2 | -10.4
c1cncc(OC[C@@]23CCO[C@@H]2CCN(Cc2cccs2)C3)c1 | 14.6
O=C(CN1CC(c2nc(-c3ccco3)no2)C1)NCCc1ccccc1 | -9.54
CCN(CC)[C@@H]1CN(C(=O)c2ccnnc2)[C@@H]2CCCO[C@H]12 | -146
Cc1cnc(N2C[C@@H]3CCN(CC(=O)N(C)C)C(=O)[C@H]3C2)nc1 | -19
CO[C@@H]1CCN(Cc2cccc(C)n2)[C@@H]2CN(Cc3ccncc3)C[C@@H]21 | 0.951
c1cncc(COCC2CN(Cc3cccnc3)Cc3ccnn3C2)c1 (configuration not stated) | -136
CCn1ncc2c1C(COC)CN(Cc1cccnc1)C2 (configuration not stated) | 0.588
O=C(c1cnccn1)N1CCCC2(CCN(Cc3ccsc3)CC2)C1 | 1.55
O=C(c1cccc(F)c1)N1C[C@H]2CN(Cc3ccccn3)C[C@H]2C1 | -1.92
CN1CC[C@H]2OCC[C@@]2(C(=O)NCCc2ccccn2)C1 | 1.82
COCCN1CCC2(CC1)CCN(Cc1ccccn1)CC2 | -3.54
CC(=O)N1[C@H](CN(C)C)C[C@@H]2CN(C(=O)Cc3cccs3)CC[C@@H]21 | -0.155
Cc1ccc(C(=O)N2C[C@@H]3CCN(C(C)C)C[C@@H]3C2)cn1 | -6.54
COc1ccc(-n2cc3[nH]c(=O)n(Cc4cccc(F)c4)n3c2=O)cc1 | 14.8
CCc1c(C(=O)N2C[C@@H]3CC[C@H]2CN(c2cnccn2)C3)csc1C | 13.3
CN1[C@@H]2CC[C@H]1CN(C(=O)c1nnc3n1CCCCC3)CC2 | -5.43
O=C1CCC2(CCN(Cc3cscn3)CC2)CN1C1CCC(O)CC1 (configuration not stated) | -4.33
CSc1nc(N)cc(N2C[C@H]3CC[C@@H](C2)N(CC2CC2)C3=O)n1 | 0.291
